Data taken from ChEMBL document CHEMBL4602725 (J Med Chem, 2020).

Experiments:
Histone deacetylase 3 = Histone deacetylase 3 (Homo sapiens, UniProt O15379); test: Inhibition of human recombinant HDAC3 pre-incubated for 30 mins before Ac-Leu- Gly-Lys(Ac)-AMC substrate addition and measured after 90 mins by fluorescence based assay
Histone deacetylase 2 = Histone deacetylase 2 (Homo sapiens, UniProt Q92769); test: Inhibition of human recombinant HDAC2 pre-incubated for 30 mins before Ac-Leu- Gly-Lys(Ac)-AMC substrate addition and measured after 90 mins by fluorescence based assay
Homo sapiens [1] = species on record: Homo sapiens; test: Selectivity index, ratio of IC50 for inhibition of human recombinant HDAC8 to IC50 for inhibition of human recombinant HDAC1
Histone deacetylase 1 = Histone deacetylase 1 (Homo sapiens, UniProt Q13547); test: Inhibition of human recombinant HDAC1 pre-incubated for 30 mins before Ac-Leu- Gly-Lys(Ac)-AMC substrate addition and measured after 90 mins by fluorescence based assay
Homo sapiens [2] = species on record: Homo sapiens; test: Selectivity index, ratio of IC50 for inhibition of human recombinant HDAC2 to IC50 for inhibition of human recombinant HDAC1
Homo sapiens [3] = species on record: Homo sapiens; test: Selectivity index, ratio of IC50 for inhibition of human recombinant HDAC3 to IC50 for inhibition of human recombinant HDAC1
Histone deacetylase 7 = biological target: T1, Histone deacetylase 7 (Homo sapiens, UniProt Q8WUI4); test: Inhibition of human recombinant HDAC7 pre-incubated for 15 mins before Ac-Leu-Gly-Lys(trifluroAc)-AMC substrate addition and measured after 60 mins by fluorescence based assay
T1 sequence (Q8WUI4 whole entry): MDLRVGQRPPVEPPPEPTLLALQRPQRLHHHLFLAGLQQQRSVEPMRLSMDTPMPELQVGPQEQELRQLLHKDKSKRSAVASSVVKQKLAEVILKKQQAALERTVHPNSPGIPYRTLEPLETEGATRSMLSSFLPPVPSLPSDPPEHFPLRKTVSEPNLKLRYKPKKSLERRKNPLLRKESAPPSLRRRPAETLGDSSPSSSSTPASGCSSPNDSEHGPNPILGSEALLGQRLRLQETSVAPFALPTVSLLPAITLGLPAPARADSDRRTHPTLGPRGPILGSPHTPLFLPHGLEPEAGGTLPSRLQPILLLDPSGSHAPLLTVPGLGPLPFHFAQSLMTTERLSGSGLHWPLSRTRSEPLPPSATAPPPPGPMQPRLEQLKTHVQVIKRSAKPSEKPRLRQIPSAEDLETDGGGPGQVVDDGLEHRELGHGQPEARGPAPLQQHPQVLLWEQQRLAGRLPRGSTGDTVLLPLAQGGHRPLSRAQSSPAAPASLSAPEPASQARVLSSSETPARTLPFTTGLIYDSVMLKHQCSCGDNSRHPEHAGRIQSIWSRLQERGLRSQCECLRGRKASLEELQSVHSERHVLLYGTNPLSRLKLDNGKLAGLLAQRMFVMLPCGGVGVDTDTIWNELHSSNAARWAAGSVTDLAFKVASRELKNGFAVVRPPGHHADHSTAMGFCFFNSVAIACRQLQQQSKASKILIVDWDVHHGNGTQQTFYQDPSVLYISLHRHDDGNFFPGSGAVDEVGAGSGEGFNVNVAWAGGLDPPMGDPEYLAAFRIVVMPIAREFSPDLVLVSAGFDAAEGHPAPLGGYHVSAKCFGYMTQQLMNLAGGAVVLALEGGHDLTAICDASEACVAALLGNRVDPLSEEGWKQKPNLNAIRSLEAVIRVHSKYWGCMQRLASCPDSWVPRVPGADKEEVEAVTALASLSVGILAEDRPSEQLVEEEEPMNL

Histone deacetylase 8 = biological target: T2, Histone deacetylase 8 (Homo sapiens, UniProt Q9BY41); test: Inhibition of human recombinant HDAC8 pre-incubated for 30 mins before Ac-Leu- Gly-Lys(Ac)-AMC substrate addition and measured after 90 mins by fluorescence based assay
T2 sequence (Q9BY41 whole entry): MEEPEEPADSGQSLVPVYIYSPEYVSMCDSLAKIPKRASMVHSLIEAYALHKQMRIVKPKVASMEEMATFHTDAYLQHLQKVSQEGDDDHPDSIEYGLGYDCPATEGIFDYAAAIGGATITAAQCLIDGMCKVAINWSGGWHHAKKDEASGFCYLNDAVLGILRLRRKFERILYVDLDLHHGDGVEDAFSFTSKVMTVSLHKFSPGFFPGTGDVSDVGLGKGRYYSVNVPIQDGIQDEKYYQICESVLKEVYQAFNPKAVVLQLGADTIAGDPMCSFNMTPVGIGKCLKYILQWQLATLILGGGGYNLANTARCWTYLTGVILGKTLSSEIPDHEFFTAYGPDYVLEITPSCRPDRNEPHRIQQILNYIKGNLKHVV

Homo sapiens [4] = species on record: Homo sapiens; test: Selectivity index, ratio of IC50 for inhibition of human recombinant HDAC7 to IC50 for inhibition of human recombinant HDAC1
In short: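 HDAC7 arm: 5 ng/mL recombinant human HDAC7 pre-incubated 15 min with inhibitor, then Ac-Leu-Gly-Lys(trifluoroAc)-AMC (20 µM) for 60 min at 37°C. Developer was trypsin with 10 μM SAHA, 15 min; fluorescence 350/460 nm. HDAC1 was run with 30 min pre-incubation, 12 µM Ac-Leu-Gly-Lys(Ac)-AMC, 90 min. Ratio of the HDAC7 IC50 to the HDAC1 IC50.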

Sequence of Histone deacetylase 2 (Q92769 whole entry): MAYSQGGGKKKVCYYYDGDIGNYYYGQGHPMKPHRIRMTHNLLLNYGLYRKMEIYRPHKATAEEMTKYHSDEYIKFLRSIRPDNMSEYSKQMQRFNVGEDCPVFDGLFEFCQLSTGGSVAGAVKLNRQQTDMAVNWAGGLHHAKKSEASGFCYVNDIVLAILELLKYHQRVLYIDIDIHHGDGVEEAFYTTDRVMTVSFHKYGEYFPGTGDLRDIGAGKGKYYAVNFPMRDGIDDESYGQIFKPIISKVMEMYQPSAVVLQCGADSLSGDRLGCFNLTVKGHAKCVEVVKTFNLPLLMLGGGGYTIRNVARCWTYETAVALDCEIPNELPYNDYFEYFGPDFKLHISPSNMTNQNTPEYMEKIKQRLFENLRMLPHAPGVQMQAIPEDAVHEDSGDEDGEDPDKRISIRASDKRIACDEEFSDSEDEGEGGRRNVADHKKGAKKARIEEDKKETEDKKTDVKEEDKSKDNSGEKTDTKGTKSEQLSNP
Sequence of Histone deacetylase 3 (O15379 whole entry): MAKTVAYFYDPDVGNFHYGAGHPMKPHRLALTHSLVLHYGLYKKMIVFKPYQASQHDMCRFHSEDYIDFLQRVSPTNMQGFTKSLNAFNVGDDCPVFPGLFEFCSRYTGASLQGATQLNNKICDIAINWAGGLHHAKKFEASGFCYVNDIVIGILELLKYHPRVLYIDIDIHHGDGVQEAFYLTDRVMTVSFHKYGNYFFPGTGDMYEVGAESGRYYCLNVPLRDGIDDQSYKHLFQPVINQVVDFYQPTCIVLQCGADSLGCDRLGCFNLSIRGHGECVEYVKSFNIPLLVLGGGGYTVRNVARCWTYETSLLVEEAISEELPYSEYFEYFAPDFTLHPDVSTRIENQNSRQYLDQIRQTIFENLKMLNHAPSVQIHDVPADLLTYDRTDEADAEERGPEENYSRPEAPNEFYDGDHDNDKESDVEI
Sequence of Histone deacetylase 1 (Q13547 whole entry): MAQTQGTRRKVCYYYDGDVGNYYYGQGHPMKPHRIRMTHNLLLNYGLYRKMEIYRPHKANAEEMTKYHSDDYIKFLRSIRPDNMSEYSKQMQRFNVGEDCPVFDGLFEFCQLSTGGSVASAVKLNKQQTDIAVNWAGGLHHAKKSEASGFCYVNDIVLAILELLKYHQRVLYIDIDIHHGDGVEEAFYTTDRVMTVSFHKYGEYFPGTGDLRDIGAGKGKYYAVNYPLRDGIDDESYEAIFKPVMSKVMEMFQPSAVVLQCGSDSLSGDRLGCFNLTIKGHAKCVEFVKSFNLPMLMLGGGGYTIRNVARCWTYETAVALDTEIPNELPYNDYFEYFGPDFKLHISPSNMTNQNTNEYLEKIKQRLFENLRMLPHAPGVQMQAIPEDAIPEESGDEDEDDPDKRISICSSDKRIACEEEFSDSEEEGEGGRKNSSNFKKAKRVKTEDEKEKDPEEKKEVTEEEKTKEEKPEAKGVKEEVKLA

CN(C)c1ccc(C2(C(=O)Nc3ccc(C(=O)NO)cc3)CCCC2)cc1
IC50 (Histone deacetylase 3): 9 nM
IC50 (Histone deacetylase 2): 49 nM
Ratio IC50 (Homo sapiens [1]): 14 to 61
IC50 (Histone deacetylase 1): 4 nM
Ratio IC50 (Homo sapiens [2]): 5 to 12
Ratio IC50 (Homo sapiens [3]): 2 to 3
IC50 (Histone deacetylase 7): 2500 nM
IC50 (Histone deacetylase 8): 89 nM
Ratio IC50 (Homo sapiens [4]): 140 to 600
